Experiment [1] is filed under the species Homo sapiens. The experiment can be described thus: Compound (1 x 10e-4 M) was evaluated in vitro for its ability to inhibit the growth of the human epidermoid carcinoma KB; Inactive until maximum tested concentration of 1xe-4 M. Type of experiment: functional.
For another experiment, the system named is P388. The experiment can be described thus: Compound (1 x 10e-4 M) was evaluated in vitro for its ability to inhibit the growth of the murine leukemia P388; Inactive until maximum tested concentration of 1xe-4 M. Type of experiment: functional, cell-based. The conditions noted are these: Mus musculus.
The next experiment relates to HL-60. The experiment can be described thus: Compound (1 x 10e-4 M) was evaluated in vitro for its ability to inhibit the growth of the human promyelocytic leukemia HL-60; Inactive until maximum tested concentration of 1xe-4 M. The format is functional, cell-based.
A further experiment deals with L1210. The experiment can be described thus: Compound (1 x 10e-4 M) was evaluated in vitro for its ability to inhibit the growth of the murine leukemia L1210; Inactive until maximum tested concentration of 1xe-4 M. Type of experiment: functional, cell-based. Conditions: Mus musculus.
The species entered for experiment [2] is Homo sapiens. The experiment in a line: Compound (1 x 10e-4 M) was evaluated in vitro for its ability to inhibit the growth of the human epidermoid carcinoma KB. Type of experiment: functional. In a few lines: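 KB cells in exponential growth, in RPMI-1640 with antibiotics, 3 mM glutamine, 10 mM HEPES and 5% heat-inactivated newborn calf serum. Seeded at 5 × 10³ cells/well and exposed in quadruplicate to compound (DMSO ≤0.5% final), up to a maximum of 1×10^-4 M, for 48 h at 37 °C. [¹²⁵I]-5-iodo-2'-deoxyuridine plus 5-fluoro-2'-deoxyuridine then added for 18 h. Cells trypsin/EDTA-detached, filter-harvested and γ-counted. Inhibition expressed as % of control incorporation.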

SMILES strings stand for the structures. Calls of active or inactive are those of the source. The calls are words filed in the database; no cut-off is given here.

Take `Nc1nccc2c1ccn2[C@H]1C[C@H](O)[C@@H](CO)O1`: the ID50 result in the experiment listed under Homo sapiens [1], in the experiment with P388, with HL-60 and in the experiment on L1210 was “Inactive until maximum tested concentration of 1xe-4 M” throughout.

On to `Nc1ncnc2c1ccn2[C@@H]1O[C@H](CO)[C@@H](O)[C@H]1O`, for which, in the experiment filed under Homo sapiens [2], the ID50 turned out to be 52 nM.

With `Nc1nc(Cl)cc2c1ccn2[C@H]1C[C@H](O)[C@@H](CO)O1`, the ID50 result in the experiment listed under Homo sapiens [1], in the experiment with P388, in the experiment on HL-60 and in the experiment with L1210 was “Inactive until maximum tested concentration of 1xe-4 M” throughout.

Consider `Nc1nccc2c1ccn2[C@@H]1O[C@H](CO)[C@@H](O)[C@H]1O`, for which the ID50 result in the experiment filed under Homo sapiens [1], with P388, in the experiment on HL-60 and with L1210 was “Inactive until maximum tested concentration of 1xe-4 M” in each case.

Turning to `Nc1nc(Cl)cc2c1ccn2[C@@H]1O[C@H](CO)[C@@H](O)[C@H]1O`, the ID50 result in the experiment filed under Homo sapiens [1], with P388, with HL-60 and in the experiment on L1210 was “Inactive until maximum tested concentration of 1xe-4 M” in each case.
